Data as given in ChEMBL document CHEMBL1255375, “Mutational events in cefotaximase extended-spectrum beta-lactamases of the CTX-M-1 cluster involved in ceftazidime resistance” (2008).
Converted amounts (≈) assume the structure as drawn.

Tests used:
Escherichia coli [1] = assay: Antimicrobial activity against beta lactamase CTX-M-10 producing Escherichia coli MI1443 by broth microdilution
Escherichia coli [2] = assay: Antimicrobial activity against Escherichia coli MI1443 harboring A77V and P167S mutations in beta lactamase CTX-M-10 by E-test; format: functional
Outline: (§1)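 E-test MICs on E. coli MI1443 carrying artificial blaCTX-M derivatives. Each gene was cloned into pBGS18– at EcoRI/PstI, transformed into MI1443, selected with kanamycin 50 µg/ml, and sequenced to confirm the mutation. Agents: cefotaxime, ceftazidime, cefepime, cefuroxime, amoxicillin-clavulanate.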

Escherichia coli [3] = assay: Antimicrobial activity against beta lactamase CTX-M-10 producing Escherichia coli GB20 by broth microdilution method; format: functional
Escherichia coli [4] = assay: Antimicrobial activity against Escherichia coli GB20 harboring V27A, Q38R, A77V, P167S mutation in beta lactamase CTX-M-3 by broth microdilution method; format: functional
Escherichia coli [5] = assay: Antimicrobial activity against Escherichia coli GB20 harboring V27A, Q38R, P167S mutation in beta lactamase CTX-M-3 by broth microdilution method; format: functional
Escherichia coli [6] = assay: Antimicrobial activity against Escherichia coli GB20 harboring P167S mutation in beta lactamase CTX-M-10 by broth microdilution method; format: functional
Escherichia coli [7] = assay: Antimicrobial activity against Escherichia coli GB20 harboring V27A, Q38R, A77V, N114D, A140S, D288N mutations in beta lactamase CTX-M-1 by broth microdilution method; format: functional
Escherichia coli [8] = assay: Antimicrobial activity against Escherichia coli MI1443 harboring N106S mutation in beta lactamase CTX-M-10 by E-test; format: functional
Outline: as §1

Escherichia coli [9] = assay: Antimicrobial activity against Escherichia coli GB20 harboring V27A, Q38R, A77V, N114D, A140S, P167S, D288N mutations in beta lactamase CTX-M-1 by broth microdilution method; format: functional
Escherichia coli [10] = assay: Antimicrobial activity against Escherichia coli MI1443 harboring A77V and D240G mutations in beta lactamase CTX-M-10 by E-test; format: functional
Outline: as §1

Escherichia coli [11] = assay: Antimicrobial activity against Escherichia coli GB20 harboring V27A, Q38R mutations in beta lactamase CTX-3 by broth microdilution method; format: functional
Escherichia coli [12] = assay: Antimicrobial activity against Escherichia coli MI1443 harboring V27A, Q38R, N106S mutations in beta lactamase CTX-M-3 by E-test; format: functional
Outline: (§2)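 MICs by E-test. Host is E. coli MI1443 carrying an artificial blaCTX-M derivative made by PCR and cloned into pBGS18- (EcoRI/PstI). Transformants were selected on kanamycin 50 µg/ml and the mutation was confirmed by sequencing. Agents tested: cefotaxime, ceftazidime, cefepime, cefuroxime and amoxicillin-clavulanate.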

Escherichia coli [13] = assay: Antimicrobial activity against Escherichia coli MI1443 harboring V27A, Q38R, D240G mutations in beta lactamase CTX-M-15 by broth microdilution method; format: functional
Escherichia coli [14] = assay: Antimicrobial activity against Escherichia coli MI1443 harboring V27A, Q38R, A77V, N114D, A140S, D240G, D288N mutations in beta lactamase CTX-M-32 by broth microdilution method; format: functional
Escherichia coli [15] = assay: Antimicrobial activity against Escherichia coli MI1443 harboring V27A, Q38R, A77V and D240G mutations in beta lactamase CTX-M-3 by E-test; format: functional
Outline: as §1

Escherichia coli [16] = assay: Antimicrobial activity against Escherichia coli MI1443 harboring N106S and P167S mutations in beta lactamase CTX-M-10 by E-test; format: functional
Outline: as §1

Escherichia coli [17] = assay: Antimicrobial activity against Escherichia coli GB20 harboring V27A, Q38R, A77V, N114D, A140S, P167T, D288N mutations in beta lactamase CTX-M-1 by broth microdilution method; format: functional
Escherichia coli [18] = assay: Antimicrobial activity against Escherichia coli MI1443 harboring V27A, Q38R, A77V mutations in beta lactamase CTX-M-3 by E-test; format: functional
Outline: as §2

Escherichia coli [19] = assay: Antimicrobial activity against Escherichia coli MI1443 harboring V27A, Q38R, N106S and D240G mutations in beta lactamase CTX-M-3 by E-test; format: functional
Outline: as §1

Escherichia coli [20] = assay: Antimicrobial activity against Escherichia coli MI1443 harboring P167S and D240G mutations in beta lactamase CTX-M-10 by E-test; format: functional
Outline: as §2

Escherichia coli [21] = assay: Antimicrobial activity against Escherichia coli MI1443 harboring V27A and Q38R mutations in beta lactamase CTX-M-10 by E-test; format: functional
Outline: as §1

Escherichia coli [22] = assay: Antimicrobial activity against Escherichia coli MI1443 harboring V27A, Q38R, P167S and D240G mutations in beta lactamase CTX-M-3 by E-test; format: functional
Outline: as §2

Escherichia coli [23] = assay: Antimicrobial activity against Escherichia coli MI1443 harboring V27A, Q38R, N106S and P167S mutations in beta lactamase CTX-M-3 by E-test; format: functional
Outline: as §2

Escherichia coli [24] = assay: Antimicrobial activity against Escherichia coli MI1443 harboring N106S and D240G mutations in beta lactamase CTX-M-10 by E-test; format: functional
Outline: as §1

Escherichia coli [25] = assay: Antimicrobial activity against Escherichia coli GB20 harboring D240G mutation in beta lactamase CTX-M-10 by broth microdilution method; format: functional
Escherichia coli [26] = assay: Antimicrobial activity against Escherichia coli MI1443 harboring A77V mutation in beta lactamase CTX-M-10 by E-test; format: functional
Outline: as §2

SMILES	MIC (Escherichia coli [1]) [µg/mL]	MIC (Escherichia coli [2]) [µg/mL]	MIC (Escherichia coli [3]) [µg/mL]	MIC (Escherichia coli [4]) [µg/mL]	MIC (Escherichia coli [5]) [µg/mL]	MIC (Escherichia coli [6]) [µg/mL]	MIC (Escherichia coli [7]) [µg/mL]	MIC (Escherichia coli [8]) [µg/mL]	MIC (Escherichia coli [9]) [µg/mL]	MIC (Escherichia coli [10]) [µg/mL]	MIC (Escherichia coli [11]) [µg/mL]	MIC (Escherichia coli [12]) [µg/mL]	MIC (Escherichia coli [13]) [µg/mL]	MIC (Escherichia coli [14]) [µg/mL]	MIC (Escherichia coli [15]) [µg/mL]	MIC (Escherichia coli [16]) [µg/mL]	MIC (Escherichia coli [17]) [µg/mL]	MIC (Escherichia coli [18]) [µg/mL]	MIC (Escherichia coli [19]) [µg/mL]	MIC (Escherichia coli [20]) [µg/mL]	other results
CO/N=C(\C(=O)N[C@@H]1C(=O)N2C(C(=O)O)=C(COC(N)=O)CS[C@H]12)c1ccco1 [CEFUROXIME]	≥ 256	64 (≈ 151 µM)	≥ 256	64 (≈ 151 µM)	128 (≈ 302 µM)	32 (≈ 75.4 µM)															
CC(C)(O/N=C(\C(=O)N[C@@H]1C(=O)N2C(C(=O)[O-])=C(C[n+]3ccccc3)CS[C@H]12)c1csc(N)n1)C(=O)O [CEFTAZIDIME]	1 (≈ 1.83 µM)	64 (≈ 117 µM)	1 (≈ 1.83 µM)	32 (≈ 58.5 µM)	32 (≈ 58.5 µM)	32 (≈ 58.5 µM)	4 (≈ 7.32 µM)	0.5 (≈ 0.915 µM)	256 (≈ 468 µM)	8 (≈ 14.6 µM)	1 (≈ 1.83 µM)	0.5 (≈ 0.915 µM)	2 (≈ 3.66 µM)	2 (≈ 3.66 µM)	2 (≈ 3.66 µM)	16 (≈ 29.3 µM)	256 (≈ 468 µM)	1 (≈ 1.83 µM)	2 (≈ 3.66 µM)	4 (≈ 7.32 µM)	MIC (Escherichia coli [21]): 1 µg/mL (≈ 1.83 µM); MIC (Escherichia coli [22]): 8 µg/mL (≈ 14.6 µM); MIC (Escherichia coli [23]): 32 µg/mL (≈ 58.5 µM); MIC (Escherichia coli [24]): 2 µg/mL (≈ 3.66 µM); MIC (Escherichia coli [25]): 16 µg/mL (≈ 29.3 µM); MIC (Escherichia coli [26]): 8 µg/mL (≈ 14.6 µM)
CO/N=C(\C(=O)N[C@@H]1C(=O)N2C(C(=O)O)=C(COC(C)=O)CS[C@H]12)c1csc(N)n1 [CEFOTAXIME]	256 (≈ 562 µM)	4 (≈ 8.78 µM)	256 (≈ 562 µM)	4 (≈ 8.78 µM)	1 (≈ 2.2 µM)	1 (≈ 2.2 µM)	≥ 256	2 (≈ 4.39 µM)	16 (≈ 35.1 µM)	≥ 256	256 (≈ 562 µM)	3 (≈ 6.59 µM)	128 (≈ 281 µM)	256 (≈ 562 µM)	≥ 256	2 (≈ 4.39 µM)	16 (≈ 35.1 µM)	128 (≈ 281 µM)	≥ 256	4 (≈ 8.78 µM)	MIC (Escherichia coli [21]): 256 µg/mL (≈ 562 µM); MIC (Escherichia coli [22]): 1.5 µg/mL (≈ 3.29 µM); MIC (Escherichia coli [23]): 3 µg/mL (≈ 6.59 µM); MIC (Escherichia coli [24]): 64 µg/mL (≈ 141 µM); MIC (Escherichia coli [25]): ≥ 256 µg/mL; MIC (Escherichia coli [26]): ≥ 256 µg/mL
CO/N=C(\C(=O)N[C@@H]1C(=O)N2C(C(=O)[O-])=C(C[N+]3(C)CCCC3)CS[C@H]12)c1csc(N)n1 [CEFEPIME]	32 (≈ 66.6 µM)	1 (≈ 2.08 µM)	32 (≈ 66.6 µM)	0.25 (≈ 0.52 µM)	0.5 (≈ 1.04 µM)	1 (≈ 2.08 µM)	128 (≈ 266 µM)	1 (≈ 2.08 µM)	4 (≈ 8.32 µM)	32 (≈ 66.6 µM)	32 (≈ 66.6 µM)	1.5 (≈ 3.12 µM)	1 (≈ 2.08 µM)	4 (≈ 8.32 µM)	4 (≈ 8.32 µM)	1 (≈ 2.08 µM)	4 (≈ 8.32 µM)	1.5 (≈ 3.12 µM)	8 (≈ 16.6 µM)	< 0.25	MIC (Escherichia coli [21]): 32 µg/mL (≈ 66.6 µM); MIC (Escherichia coli [22]): 0.5 µg/mL (≈ 1.04 µM); MIC (Escherichia coli [23]): 1.5 µg/mL (≈ 3.12 µM); MIC (Escherichia coli [24]): 4 µg/mL (≈ 8.32 µM); MIC (Escherichia coli [25]): 4 µg/mL (≈ 8.32 µM); MIC (Escherichia coli [26]): 128 µg/mL (≈ 266 µM)
